Values after ≈ are worked out from the molar mass of the structure shown.
How the values were obtained:
[1] = test system: Mycobacterium tuberculosis; assay: Antibacterial activity against Mycobacterium tuberculosis by AlamarBlue assay; type: functional
[2] = test system: Mycobacteroides abscessus; assay: Antibacterial activity against Mycobacterium abscessus CIP104536 after 3 to 5 days by two fold serial dilution method; type: functional
Method in brief: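 Broth microdilution per CLSI in cation-adjusted Mueller–Hinton broth; exponential-phase inoculum 5 × 10^6 CFU/mL; two-fold serial dilutions from highest concentration, solvent wells as control; 30 °C for 3−5 days; MIC read visually and confirmed by absorbance at 560 nm; triplicate on three independent occasions.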

[3] = test system: Vero; assay: Cytotoxicity against African green monkey Vero cells; type: cell-based; conditions: Chlorocebus sabaeus
[4] = Selectivity index, ratio of IC50 for African green monkey Vero cells to MIC for Mycobacterium abscessus CIP104536; type: toxicity; conditions: read-out: Selectivity Index
[5] = Selectivity index, ratio of IC50 for African green monkey Vero cells to MIC=<90 for Mycobacterium tuberculosis; type: toxicity; conditions: read-out: Selectivity Index
[6] = test system: Mycobacteroides abscessus; assay: Antibacterial activity against CF patient derived Mycobacterium abscessus subsp. massiliense isolate 120 smooth variant after 3 to 5 days by two fold serial dilution method; type: functional
Method in brief: (§1)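 Broth microdilution in cation-adjusted Mueller−Hinton broth per CLSI; inoculum 5 × 10^6 CFU/mL of exponential-phase bacteria; two-fold serial dilutions, solvent-only wells as control; 30 °C for 3−5 days; MIC read visually and confirmed by absorbance at 560 nm; triplicate on three independent occasions.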

[7] = test system: Mycobacteroides abscessus; assay: Antibacterial activity against CF patient derived Mycobacterium abscessus subsp. massiliense isolate 107 smooth variant after 3 to 5 days by two fold serial dilution method; type: functional; method in brief: as §1
[8] = test system: Mycobacteroides abscessus; assay: Antibacterial activity against CF patient derived Mycobacterium abscessus subsp. massiliense isolate 185 smooth variant after 3 to 5 days by two fold serial dilution method; type: functional; method in brief: as §1
[9] = test system: Mycobacteroides abscessus; assay: Antibacterial activity against CF patient derived Mycobacterium abscessus subsp. abscessus smooth variant after 3 to 5 days by two fold serial dilution method; type: functional; method in brief: as §1
[10] = Antibacterial activity against Mycobacterium abscessus subsp. bolletii isolate CIP108541 smooth variant after 3 to 5 days by two fold serial dilution method; type: functional; conditions: Mycobacteroides abscessus; method in brief: as §1
[11] = test system: Mycobacteroides abscessus; assay: Antibacterial activity against non CF patient derived Mycobacterium abscessus subsp. abscessus isolate CIP104536 rough variant after 3 to 5 days by two fold serial dilution method; type: functional; method in brief: as §1
[12] = test system: Mycobacteroides abscessus; assay: Antibacterial activity against non CF patient derived Mycobacterium abscessus subsp. abscessus isolate 2587 smooth variant after 3 to 5 days by two fold serial dilution method; type: functional; method in brief: as §1
[13] = test system: Mycobacteroides abscessus; assay: Antibacterial activity against Addison's disease patient derived Mycobacterium abscessus subsp. massiliense isolate CIP108297 rough variant after 3 to 5 days by two fold serial dilution method; type: functional; method in brief: as §1
[14] = test system: Mycobacteroides abscessus; assay: Antibacterial activity against CF patient derived Mycobacterium abscessus subsp. massiliense isolate 212 smooth variant after 3 to 5 days by two fold serial dilution method; type: functional; method in brief: as §1
[15] = Antibacterial activity against CF patient derived Mycobacterium abscessus subsp. bolletii isolate 97 smooth variant after 3 to 5 days by two fold serial dilution method; type: functional; conditions: Mycobacteroides abscessus; method in brief: as §1
[16] = test system: Mycobacteroides abscessus; assay: Antibacterial activity against CF patient derived Mycobacterium abscessus subsp. abscessus rough variant after 3 to 5 days by two fold serial dilution method; type: functional; method in brief: as §1
[17] = test system: Mycobacteroides abscessus; assay: Antibacterial activity against Addison's disease patient derived Mycobacterium abscessus subsp. massiliense isolate CIP108297 smooth variant after 3 to 5 days by two fold serial dilution method; type: functional; method in brief: as §1
[18] = test system: Mycobacteroides abscessus; assay: Antibacterial activity against CF patient derived Mycobacterium abscessus subsp. massiliense isolate 100 smooth variant after 3 to 5 days by two fold serial dilution method; type: functional; method in brief: as §1
[19] = Antibacterial activity against CF patient derived Mycobacterium abscessus subsp. bolletii isolate 108 rough variant after 3 to 5 days by two fold serial dilution method; type: functional; conditions: Mycobacteroides abscessus; method in brief: as §1
[20] = test system: Mycobacteroides abscessus; assay: Antibacterial activity against CF patient derived Mycobacterium abscessus subsp. massiliense isolate 122 smooth variant after 3 to 5 days by two fold serial dilution method; type: functional; method in brief: as §1
[21] = Antibacterial activity against non CF patient derived Mycobacterium abscessus subsp. bolletii isolate 19 rough variant after 3 to 5 days by two fold serial dilution method; type: functional; conditions: Mycobacteroides abscessus; method in brief: as §1
[22] = test system: Mycobacteroides abscessus; assay: Antibacterial activity against CF patient derived Mycobacterium abscessus subsp. abscessus isolate 2069 smooth variant after 3 to 5 days by two fold serial dilution method; type: functional; method in brief: as §1
[23] = test system: Mycobacteroides abscessus; assay: Antibacterial activity against CF patient derived Mycobacterium abscessus subsp. abscessus isolate 2524 rough variant after 3 to 5 days by two fold serial dilution method; type: functional; method in brief: as §1
[24] = test system: Mycobacteroides abscessus; assay: Antibacterial activity against CF patient derived Mycobacterium abscessus subsp. abscessus isolate 3321 smooth variant after 3 to 5 days by two fold serial dilution method; type: functional; method in brief: as §1
[25] = test system: Mycobacteroides abscessus; assay: Antibacterial activity against CF patient derived Mycobacterium abscessus subsp. abscessus isolate 1298 smooth variant after 3 to 5 days by two fold serial dilution method; type: functional; method in brief: as §1
[26] = test system: Mycobacteroides abscessus; assay: Antibacterial activity against CF patient derived Mycobacterium abscessus subsp. massiliense isolate 111 smooth variant after 3 to 5 days by two fold serial dilution method; type: functional; method in brief: as §1
[27] = test system: Mycobacteroides abscessus; assay: Antibacterial activity against non CF patient derived Mycobacterium abscessus subsp. abscessus isolate 3022 rough variant after 3 to 5 days by two fold serial dilution method; type: functional; method in brief: as §1
[28] = Antibacterial activity against non CF patient derived Mycobacterium abscessus subsp. bolletii isolate 17 smooth variant after 3 to 5 days by two fold serial dilution method; type: functional; conditions: Mycobacteroides abscessus; method in brief: as §1
[29] = test system: Mycobacteroides abscessus; assay: Antibacterial activity against CF patient derived Mycobacterium abscessus subsp. abscessus isolate 2648 rough variant after 3 to 5 days by two fold serial dilution method; type: functional; method in brief: as §1
[30] = Antibacterial activity against CF patient derived Mycobacterium abscessus subsp. bolletii isolate 116 smooth variant after 3 to 5 days by two fold serial dilution method; type: functional; conditions: Mycobacteroides abscessus; method in brief: as §1
[31] = Antibacterial activity against CF patient derived Mycobacterium abscessus subsp. bolletii isolate 114 smooth variant after 3 to 5 days by two fold serial dilution method; type: functional; conditions: Mycobacteroides abscessus; method in brief: as §1
[32] = test system: Mycobacteroides abscessus; assay: Antibacterial activity against non CF patient derived Mycobacterium abscessus subsp. abscessus isolate CIP104536 smooth variant after 3 to 5 days by two fold serial dilution method; type: functional; method in brief: as §1
[33] = test system: Mycobacteroides abscessus; assay: Antibacterial activity against CF patient derived Mycobacterium abscessus subsp. massiliense isolate 140 smooth variant after 3 to 5 days by two fold serial dilution method; type: functional; method in brief: as §1
[34] = test system: Mycobacteroides abscessus; assay: Antibacterial activity against CF patient derived Mycobacterium abscessus subsp. massiliense isolate 210 rough variant after 3 to 5 days by two fold serial dilution method; type: functional; method in brief: as §1
[35] = Antibacterial activity against CF patient derived Mycobacterium abscessus subsp. bolletii isolate 112 rough variant after 3 to 5 days by two fold serial dilution method; type: functional; conditions: Mycobacteroides abscessus; method in brief: as §1

## Cc1cc(C)c2cc(C(=O)NC3CCCCCCC3)oc2c1
[1]
  MIC=<90: 8 µg/mL (≈ 26.7 µM)
[2]
  MIC: 0.5 µg/mL (≈ 1.67 µM)

## O=C(Nc1nc2ccc(OC(F)(F)F)cc2s1)C1CCCCCC1
[1]
  MIC=<90: 128 µg/mL (≈ 357 µM)
[2]
  MIC: > 32 µg/mL

## Cc1cc(C)c2[nH]c(C(=O)NC3CCCCCC3)cc2c1
[1]
  MIC=<90: 0.0625 µg/mL (≈ 0.22 µM)
[2]
  MIC: 0.25 µg/mL (≈ 0.879 µM)

## CC1(C)C2CC[C@@]1(C)C(NC(=O)c1cc3c(Cl)cc(Cl)cc3[nH]1)C2 (some centres undefined)
[3]
  IC50: 8 µg/mL (≈ 21.9 µM)
[4]
  selectivity ratio: 0.25
[5]
  selectivity ratio: 513
[1]
  MIC=<90: 0.0156 µg/mL (≈ 0.0427 µM)
[2]
  MIC: > 32 µg/mL

## Cc1cc(C)c2cc(C(=O)NC34CC5CC(CC(C5)C3)C4)oc2c1
[1]
  MIC=<90: 1 µg/mL (≈ 3.09 µM)
[2]
  MIC: 1 µg/mL (≈ 3.09 µM)

## O=C(NC1CCC2(CCCCC2)CC1)c1cc2c(Cl)cc(Cl)cc2[nH]1
[3]
  IC50: ≥ 64 µg/mL
[4]
  selectivity ratio: ≥ 2
[5]
  selectivity ratio: ≥ 32800
[1]
  MIC=<90: 0.001953 µg/mL (≈ 0.00515 µM)
[2]
  MIC: > 32 µg/mL

## Cc1cc(C)c2cc(CNC3CCCCCCC3)[nH]c2c1
[1]
  MIC=<90: 0.125 µg/mL (≈ 0.439 µM)
[2]
  MIC: 0.5 µg/mL (≈ 1.76 µM)

## O=C(NC1CCCCCCC1)c1cc2c(C(F)(F)F)cc(C(F)(F)F)cc2[nH]1
[1]
  MIC=<90: 0.0156 µg/mL (≈ 0.0384 µM)
[2]
  MIC: 0.5 µg/mL (≈ 1.23 µM)

## COc1cc(OC)c2cc(C(=O)NC3CCCCCC3)[nH]c2c1
[1]
  MIC=<90: 0.0625 µg/mL (≈ 0.198 µM)
[2]
  MIC: 1 µg/mL (≈ 3.16 µM)

## O=C(NC12CC3CC(CC(C3)C1)C2)c1cc2c(Cl)cc(Cl)cc2[nH]1
[3]
  IC50: ≥ 32 µg/mL
[4]
  selectivity ratio: ≥ 1
[5]
  selectivity ratio: ≥ 8210
[1]
  MIC=<90: 0.0039 µg/mL (≈ 0.0107 µM)
[2]
  MIC: > 32 µg/mL

## O=C(NC1CCCCCCC1)c1cc2cc(Cl)ccc2o1
[1]
  MIC=<90: 8 µg/mL (≈ 26.2 µM)
[2]
  MIC: 0.5 µg/mL (≈ 1.64 µM)

## C[C@@H]1[C@@H](NC(=O)c2cc3c(F)cc(F)cc3[nH]2)C[C@H]2C[C@@H]1C2(C)C
[3]
  IC50: ≥ 64 µg/mL
[4]
  selectivity ratio: ≥ 2
[5]
  selectivity ratio: ≥ 16400
[1]
  MIC=<90: 0.0039 µg/mL (≈ 0.0117 µM)
[2]
  MIC: 32 µg/mL (≈ 96.3 µM)

## Cc1cc(C)c2cc(C(=O)NC3CCCCCC3)[nH]c2c1
[3]
  IC50: 16 µg/mL (≈ 56.3 µM)
[4]
  selectivity ratio: 128
[5]
  selectivity ratio: 4100
[1]
  MIC=<90: 0.0039 µg/mL (≈ 0.0137 µM)
[2]
  MIC: 0.125 µg/mL (≈ 0.44 µM)

## NCC[C@H](O)C(=O)N[C@@H]1C[C@H](N)[C@@H](O[C@H]2O[C@H](CN)[C@@H](O)[C@H](O)[C@H]2O)[C@H](O)[C@H]1O[C@H]1O[C@H](CO)[C@@H](O)[C@H](N)[C@H]1O [AMIKACIN]
[6]
  MIC: 12.5 µg/mL (≈ 21.3 µM)
[7]
  MIC: 12.5 µg/mL (≈ 21.3 µM)
[8]
  MIC: 25 µg/mL (≈ 42.7 µM)
[9]
  MIC: 12.5 µg/mL (≈ 21.3 µM)
[10]
  MIC: 25 µg/mL (≈ 42.7 µM)
[11]
  MIC: 12.5 µg/mL (≈ 21.3 µM)
[12]
  MIC: 25 µg/mL (≈ 42.7 µM)
[13]
  MIC: 12.5 µg/mL (≈ 21.3 µM)
[14]
  MIC: 25 µg/mL (≈ 42.7 µM)
[15]
  MIC: 12.5 µg/mL (≈ 21.3 µM)
[16]
  MIC: 12.5 µg/mL (≈ 21.3 µM)
[17]
  MIC: 25 µg/mL (≈ 42.7 µM)
[18]
  MIC: > 100 µg/mL
[19]
  MIC: 12.8 µg/mL (≈ 21.9 µM)
[20]
  MIC: 12.5 µg/mL (≈ 21.3 µM)
[21]
  MIC: 50 µg/mL (≈ 85.4 µM)
[22]
  MIC: 25 µg/mL (≈ 42.7 µM)
[23]
  MIC: 25 µg/mL (≈ 42.7 µM)
[24]
  MIC: 25 µg/mL (≈ 42.7 µM)
[25]
  MIC: 12.5 µg/mL (≈ 21.3 µM)
[26]
  MIC: 25 µg/mL (≈ 42.7 µM)
[27]
  MIC: 12.5 µg/mL (≈ 21.3 µM)
[28]
  MIC: 12.5 µg/mL (≈ 21.3 µM)
[29]
  MIC: 12.5 µg/mL (≈ 21.3 µM)
[30]
  MIC: 12.5 µg/mL (≈ 21.3 µM)
[31]
  MIC: 12.5 µg/mL (≈ 21.3 µM)
[32]
  MIC: 25 µg/mL (≈ 42.7 µM)
[33]
  MIC: 25 µg/mL (≈ 42.7 µM)
[34]
  MIC: 12.5 µg/mL (≈ 21.3 µM)
[35]
  MIC: > 100 µg/mL

## C[C@@H]1[C@@H](NC(=O)c2cc3ccc(Br)cc3[nH]2)C[C@H]2C[C@@H]1C2(C)C
[1]
  MIC=<90: 0.0039 µg/mL (≈ 0.0104 µM)
[2]
  MIC: 0.125 µg/mL (≈ 0.333 µM)

## CO[C@H]1/C=C/O[C@@]2(C)Oc3c(C)c(O)c4c(O)c(c(/C=N/N5CCN(C)CC5)c(O)c4c3C2=O)NC(=O)/C(C)=C\C=C\[C@H](C)[C@H](O)[C@@H](C)[C@@H](O)[C@@H](C)[C@H](OC(C)=O)[C@@H]1C [RIFAMPIN]
[3]
  IC50: > 256 µg/mL

— ChEMBL document CHEMBL4014347, “Targeting Mycolic Acid Transport by Indole-2-carboxamides for the Treatment of Mycobacterium abscessus Infections” (J Med Chem, 2017)
